CHO parental Ca: ATP-evoked calcium signal inhibitors, parental CHO, primary screen, counter-screen for OX1R antagonist project, cell-based, fluorescence, Fluo-8 calcium dye; actives 0.63% (n = 330,000); parental CHO-K1, ATP-induced calcium, Fluo-8 fluorescence; AID 463079, 2010; inhibition, % at 5.6 µM;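 active means inhibition above that plate's mean sample inhibition plus 3 SD, cut at about 26% in these data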;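 further: 0% = ATP-challenged DMSO wells and 100% = DMSO wells without ATP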
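Assay system: parental CHO cells; Read-out basis: percent inhibition of ATP-evoked calcium rise, normalized to controls; Benchmarks: ATP and no-ATP DMSO wells; Compound dosing: single nominal dose of 5.6 µM per compound; Signal: Fluo-8 calcium dye fluorescence; Also added: ATP as calcium-mobilizing challenge; Repeats: singlicate.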
GPR7 antag: GPR7 receptor antagonists, primary screen, cell-based, fluorescence, single concentration | Neuropeptides B/W receptor type 1 (Homo sapiens), P48145 | actives 1.1% (n = 290,000) | AID 1861, 2009 | inhibition, % at 4.4 µM | GPR7-expressing cells, fluorescence antagonist assay; in the data active means inhibition above about 16%, passing the limit was not always enough;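 further: cells stimulated with the agonist NPW; 0% = agonist with vehicle and 100% = vehicle without agonist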
Target sequence (P48145 whole entry, looked up): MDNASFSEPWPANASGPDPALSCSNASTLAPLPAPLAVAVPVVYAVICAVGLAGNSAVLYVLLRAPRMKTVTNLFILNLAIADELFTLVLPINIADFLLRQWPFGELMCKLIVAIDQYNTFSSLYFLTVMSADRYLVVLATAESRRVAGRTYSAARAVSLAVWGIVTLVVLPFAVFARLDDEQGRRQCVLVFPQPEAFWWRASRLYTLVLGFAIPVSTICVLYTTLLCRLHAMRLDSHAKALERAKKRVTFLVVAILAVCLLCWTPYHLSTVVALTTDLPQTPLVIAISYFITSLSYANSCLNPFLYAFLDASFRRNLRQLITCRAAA
TAAR1 agonist: human TAAR1 agonists, primary screen, Fluo-8 calcium fluorescence, CHO RD-HGA16 cells; activation, % at 3 µM; actives 0.99% (n = 360,000); Trace amine-associated receptor 1 (Homo sapiens), Q96RJ0; vehicle wells 0%, saturating PEA agonist 100%;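 active means activation above the mean activation of all test compounds in the run plus 3 SD, cut at about 38% in these data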
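test system = CHO RD-HGA16 cells carrying human TAAR1 plus Gα16 | schedule = 17-24 h seeding, 75 min 37 °C dye, 30 min RT | compound dosing = 3 µM single concentration | control set = DMSO and PEA EC100 | replicates = n 1 | signal = Fluo-8 fluorescence, 5 s baseline then 140 s kinetic read | measure = percent activation vs PEA EC100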
OX1R antag-1: OX1R (HCRTR1) antagonists, primary screen, fluorescence, CHO/OX1R cells, Fluo-8 calcium, orexin A; Orexin/Hypocretin receptor type 1 (Homo sapiens), O43613; Fluo-8 calcium fluorescence; inhibition, % at 5 µM; actives 0.43% (n = 330,000); AID 434989, 2010;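 active means inhibition above its plate's threshold, mean inhibition of all tested compounds on the plate plus 3 SD, cut at about 37% in these data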;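 further: 0% = orexin A challenge wells and 100% = SB-334867-A antagonist wells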
OX1R antag-2: antagonists of human orexin 1 receptor (OX1R); actives 1.8% (n = 330,000); AID 485270, 2010; OX1R-expressing cells, FRET antagonist read-out; Orexin/Hypocretin receptor type 1 (Homo sapiens), O43613; inhibition, % at 6.6 µM; in the data active means inhibition mostly above about 38%, no sharp cut-off; inactive means mostly below about 40%;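 further: 0% = agonist challenge alone and 100% = reference antagonist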
TAAR1 antagonist: human TAAR1 antagonists, primary screen, Fluo-8 calcium fluorescence, CHO RD-HGA16 cells. Trace amine-associated receptor 1 (Homo sapiens), Q96RJ0. antagonist. inhibition, % at 3 µM. actives 1.5% (n = 360,000);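 active means inhibition above a per-plate cutoff, the mean inhibition of test compounds on that plate plus 3 SD, cut at about 49% in these data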;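 further: 0% = DMSO plus EC80 beta-PEA response and 100% = DMSO alone without agonist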
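Test system – hTAAR1-expressing CHO RD-HGA16 cells, Gα16-coupled · Also added – β-PEA at EC80 concentration, post-compound challenge · Compound – 3 µM, single point · Incubation – dye loading 75 min at 37 °C, then 30 min room temperature · Measured by – Fluo-8 intracellular calcium dye fluorescence, real-time kinetic reads · Benchmarks – vehicle and agonist controls · Replicates – singlicate, one well per test compound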
* = called active by the depositor; nt = no result shown. Rows were chosen to be rich in hits. Some 4.6% of all compounds tested hit in one or more screens of this group.

SMILES	CHO parental Ca	GPR7 antag	TAAR1 agonist	OX1R antag-1	OX1R antag-2	TAAR1 antagonist
CC(C)C[C@H](NC(=O)CC[C@H]1O[C@@H](n2ccc(=O)[nH]c2=O)[C@H](O)[C@@H]1O)C(=O)O	nt	nt	0	nt	nt	-13
CCc1ccc(Nc2nnc(SCC(=O)Nc3sccc3C(N)=O)s2)cc1	-25	-9	15	-5	26	39
COCCNC(=O)C(c1ccc(F)cc1)N(Cc1ccco1)C(=O)CCC(=O)Nc1ccccn1 (centres undefined)	-15	-15	2	-11	40	-21
O=C(CC1CCCC1)N1CCN(S(=O)(=O)c2cccc(Br)c2)CC1	nt	nt	-1	nt	nt	-5
Cn1nnnc1SCc1nnc(-c2ccccc2Br)o1	2	-11	16	-15	3	0
O=C(Nc1ccc(S(=O)(=O)N2CCOCC2)cc1)c1cc(-c2ccccc2O)n[nH]1	-12	-5	19	-3	-5	54*
CCOC(=O)c1cc2c(nc1N)CC(C)(CC)OC2 (centres undefined)	-6	-3	9	17	18	3
CC(C)(C)c1cc(C(=O)NNc2cc(C(F)(F)F)ccc2Cl)n(Cc2ccccc2)n1	-7	-10	9	4	45*	34
CC(=O)OCC(COC(C)=O)(CN1C(=O)c2ccccc2C1=O)CN1C(=O)c2ccccc2C1=O	nt	nt	1	nt	nt	-10
Cc1nc(C(=O)O)nn1-c1ccc([N+](=O)[O-])cc1	-3	-12	-1	7	46*	15
CCN1C(=O)c2cccc3c(N)ccc(c23)C1=O	46*	16	136*	58*	19	42
O=C(CC1S/C(=N/N=C/c2c[nH]c3ccc(OCc4ccccc4)cc23)NC1=O)Nc1ccccc1 (centres undefined)	7	-16	6	-10	-2	-1
Cn1c2c(c(=O)n(C)c1=O)C(C(F)(F)F)(C(F)(F)F)N=C(c1ccc(Cl)cc1)N2	17	5	nt	9	56*	nt
O=C(C1CCC(=O)N1Cc1cccs1)N1CCOCC1 (centres undefined)	-9	-10	6	-7	5	18
Cc1ccccc1OCc1nc2ccccc2c(=O)n1/N=C/c1cccc([N+](=O)[O-])c1	-7	-7	1	2	12	15
O=C1C=CC(=O)N1c1cccc(-c2ccccc2)c1	27	1	15	45*	24	69*
CC1(C(=O)Nc2cccc3ncccc23)CCN1C(=O)CCc1ccccc1 (centres undefined)	nt	nt	2	nt	nt	10
COc1ccc(CCNC(=O)CCS(=O)(=O)c2cccc3nsnc23)cc1OC	-16	-10	1	-19	77*	0
CC(C)(CNC(=S)NCCc1ccccc1)CNC(=S)NCCc1ccccc1	nt	15	46*	nt	nt	62*
COC(=O)C1=C(C)N(Cc2ccccc2C(F)(F)F)C(=NCc2ccc3c(c2)OCO3)NC1c1cccc(C(F)(F)F)c1 (centres undefined)	nt	nt	5	nt	nt	0
O=C(Nc1ccc(Oc2ccc(Cl)cc2)c(Cl)c1)c1cc(I)cc(I)c1O	2	-2	2	5	49*	11
O=C(C1CC12CCCC2)N1CCC(CO)(Cc2ccccc2Cl)CC1 (centres undefined)	-4	6	19	-12	13	-3
CC(c1ccco1)N(C(=O)c1ccccc1NS(=O)(=O)c1cc([N+](=O)[O-])ccc1Cl)c1ccccn1 (centres undefined)	-16	-5	7	-15	72*	32
COc1ccccc1NC(=O)Nc1nc(CC(=O)N2CCN(c3ccccc3)CC2)cs1	-13	nt	14	-31	4	52*
CCCn1c(O)c(N=NC(=O)c2ccco2)c2ccccc21	-27	-7	8	-43	36	7
CNC[C@@H]1Oc2ccc(NS(=O)(=O)c3ccc(OC)cc3)cc2CC(=O)N([C@H](C)CO)C[C@@H]1C	-2	nt	nt	7	2	nt
COc1c2ccoc2c(OC[C@@H](O)C(C)(C)O)c2oc(=O)ccc12	-14	-7	2	8	62*	-1

Screening results (PubChem BioAssay)
